According to ChEMBL document CHEMBL4689842, “EUbOPEN Chemogenomics Library wave 1” (2021):
Values joined by “and” are separate entries in the source; they are usually repeats but may differ in a detail not shown here. Identical values can stand only once.

Tested on: Fibroblast
Experiment: Multiplex assay against human fibroblast
Type: toxicity, cell-based
Procedure, shortened: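 Compound was added to live cells that had been stained at seeding with Hoechst33342, BioTracker Green Microtubule Cytoskeleton Dye, MitoTracker Red and Annexin V Alexa Fluor 680, and imaging followed on a CQ1 microscope at 37°C and 5% CO2. CellPathfinder machine-learning gating divided cells into Hoechst high-intensity objects or normal cells, normal cells into healthy, pyknosed or fragmented nuclei, and pyknosed cells into mitotic or apoptotic. Tubulin, mitochondrial-mass and membrane-permeability phenotypes are per cents of healthy-nucleus cells.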

[1] = 12 h, 1 µM, compound concentration 1 uM, replicate 1
[2] = 12 h, 1 µM, compound concentration 1 uM, replicate 2
[3] = 12 h, 10 µM, compound concentration 10 uM, replicate 1
[4] = 12 h, 10 µM, compound concentration 10 uM, replicate 2
[5] = 24 h, 1 µM, compound concentration 1 uM, replicate 1
[6] = 24 h, 1 µM, compound concentration 1 uM, replicate 2
[7] = 24 h, 10 µM, compound concentration 10 uM, replicate 1
[8] = 24 h, 10 µM, compound concentration 10 uM, replicate 2
[9] = 48 h, 1 µM, compound concentration 1 uM, replicate 1
[10] = 48 h, 1 µM, compound concentration 1 uM, replicate 2
[11] = 48 h, 10 µM, compound concentration 10 uM, replicate 1
[12] = 48 h, 10 µM, compound concentration 10 uM, replicate 2

`Cl.Oc1ccc2c3c1O[C@H]1c4[nH]c5c(c4C[C@@]4(O)[C@@H](C2)N(CC2CC2)CC[C@]314)C[C@@]1(O)[C@H]2Cc3ccc(O)c4c3[C@@]1(CCN2CC1CC1)[C@H]5O4` was tested, and the “Population Apoptotic (%)” value [1] was 71%, the “Population Fragmented Nuclei (%)” value [1] was 27% and the “Population Healthy Nuclei (%)” value [1] was 40%. For the same molecule, the “Population Hoechst High Intensity Objects (%)” value [1] was 15%, the “Population Membrane Permeable-Phenotype (%)” value [1] was 20% and the “Population Mitochondria Different-Phenotype (%)” value [1] was 11%. The “Population Mitotic Cells (%)” value [1] was 28%, the “Population Normal (%)” value [1] was 84% and the “Population Pyknosed Nuclei (%)” value [1] was 32%. The “Population Tubulin-Different-Phenotype (%)” value [1] was 31%, the “Total Cell Count” value [1] was 103 and the “Population Apoptotic (%)” value [2] was 42%. For the same molecule, the “Population Fragmented Nuclei (%)” value [2] was 3%, the “Population Healthy Nuclei (%)” value [2] was 86% and the “Population Hoechst High Intensity Objects (%)” value [2] was 9%. The “Population Membrane Permeable-Phenotype (%)” value [2] was 10%, the “Population Mitochondria Different-Phenotype (%)” value [2] was 19% and the “Population Mitotic Cells (%)” value [2] was 57%. The “Population Normal (%)” value [2] was 90%, the “Population Pyknosed Nuclei (%)” value [2] was 10% and the “Population Tubulin-Different-Phenotype (%)” value [2] was 17%. The “Total Cell Count” value [2] was 97, the “Population Apoptotic (%)” value [3] was 69% and the “Population Fragmented Nuclei (%)” value [3] was 23%. For the same molecule, the “Population Healthy Nuclei (%)” value [3] was 47%, the “Population Hoechst High Intensity Objects (%)” value [3] was 8% and the “Population Membrane Permeable-Phenotype (%)” value [3] was 25%. The “Population Mitochondria Different-Phenotype (%)” value [3] was 5%, the “Population Mitotic Cells (%)” value [3] was 30% and the “Population Normal (%)” value [3] was 91%. The “Population Pyknosed Nuclei (%)” value [3] was 28%, the “Population Tubulin-Different-Phenotype (%)” value [3] was 41% and the “Total Cell Count” value [3] was 173. The “Population Apoptotic (%)” value [4] was 93%, the “Population Fragmented Nuclei (%)” value [4] was 12% and the “Population Healthy Nuclei (%)” value [4] was 48%. The “Population Hoechst High Intensity Objects (%)” value [4] was 7%, the “Population Membrane Permeable-Phenotype (%)” value [4] was 52% and the “Population Mitochondria Different-Phenotype (%)” value [4] was 26%. The “Population Mitotic Cells (%)” value [4] was 6%, the “Population Normal (%)” value [4] was 92% and the “Population Pyknosed Nuclei (%)” value [4] was 38%. The “Population Tubulin-Different-Phenotype (%)” value [4] was 89%, the “Total Cell Count” value [4] was 73 and the “Population Apoptotic (%)” value [5] was 66%. For the same molecule, the “Population Fragmented Nuclei (%)” value [5] was 19%, the “Population Healthy Nuclei (%)” value [5] was 51% and the “Population Hoechst High Intensity Objects (%)” value [5] was 14%. For the same molecule, the “Population Membrane Permeable-Phenotype (%)” value [5] was 27%, the “Population Mitochondria Different-Phenotype (%)” value [5] was 2% and the “Population Mitotic Cells (%)” value [5] was 33%. For the same molecule, the “Population Normal (%)” value [5] was 85%, the “Population Pyknosed Nuclei (%)” value [5] was 29% and the “Population Tubulin-Different-Phenotype (%)” value [5] was 43%. The “Total Cell Count” value [5] was 84, the “Population Apoptotic (%)” value [6] was 25% and the “Population Fragmented Nuclei (%)” value [6] was 3%. For the same molecule, the “Population Healthy Nuclei (%)” value [6] was 91%, the “Population Hoechst High Intensity Objects (%)” value [6] was 4% and the “Population Membrane Permeable-Phenotype (%)” value [6] was 10%. For the same molecule, the “Population Mitochondria Different-Phenotype (%)” value [6] was 13%, the “Population Mitotic Cells (%)” value [6] was 75% and the “Population Normal (%)” value [6] was 95%. The “Population Pyknosed Nuclei (%)” value [6] was 4%, the “Population Tubulin-Different-Phenotype (%)” value [6] was 18% and the “Total Cell Count” value [6] was 94. The “Population Apoptotic (%)” value [7] was 65%, the “Population Fragmented Nuclei (%)” value [7] was 18% and the “Population Healthy Nuclei (%)” value [7] was 62%. The “Population Hoechst High Intensity Objects (%)” value [7] was 15%, the “Population Membrane Permeable-Phenotype (%)” value [7] was 25% and the “Population Mitochondria Different-Phenotype (%)” value [7] was 3%. For the same molecule, the “Population Mitotic Cells (%)” value [7] was 34%, the “Population Normal (%)” value [7] was 84% and the “Population Pyknosed Nuclei (%)” value [7] was 19%. The “Population Tubulin-Different-Phenotype (%)” value [7] was 27%, the “Total Cell Count” value [7] was 178 and the “Population Apoptotic (%)” value [8] was 76%. The “Population Fragmented Nuclei (%)” value [8] was 13%, the “Population Healthy Nuclei (%)” value [8] was 58% and the “Population Hoechst High Intensity Objects (%)” value [8] was 13%. The “Population Membrane Permeable-Phenotype (%)” value [8] was 48%, the “Population Mitochondria Different-Phenotype (%)” value [8] was 33% and the “Population Mitotic Cells (%)” value [8] was 23%. The “Population Normal (%)” value [8] was 86%, the “Population Pyknosed Nuclei (%)” value [8] was 28% and the “Population Tubulin-Different-Phenotype (%)” value [8] was 77%. For the same molecule, the “Total Cell Count” value [8] was 91, the “Population Apoptotic (%)” value [9] was 60% and the “Population Fragmented Nuclei (%)” value [9] was 26%. The “Population Healthy Nuclei (%)” value [9] was 52%, the “Population Hoechst High Intensity Objects (%)” value [9] was 16% and the “Population Membrane Permeable-Phenotype (%)” value [9] was 32%. For the same molecule, the “Population Mitochondria Different-Phenotype (%)” value [9] was 5%, the “Population Mitotic Cells (%)” value [9] was 40% and the “Population Normal (%)” value [9] was 83%. The “Population Pyknosed Nuclei (%)” value [9] was 21%, the “Population Tubulin-Different-Phenotype (%)” value [9] was 43% and the “Total Cell Count” value [9] was 85. For the same molecule, the “Population Apoptotic (%)” value [10] was 75%, the “Population Fragmented Nuclei (%)” value [10] was 16% and the “Population Healthy Nuclei (%)” value [10] was 78%. The “Population Hoechst High Intensity Objects (%)” value [10] was 7%, the “Population Membrane Permeable-Phenotype (%)” value [10] was 18% and the “Population Mitochondria Different-Phenotype (%)” value [10] was 0%. The “Population Mitotic Cells (%)” value [10] was 25%, the “Population Normal (%)” value [10] was 92% and the “Population Pyknosed Nuclei (%)” value [10] was 4%. For the same molecule, the “Population Tubulin-Different-Phenotype (%)” value [10] was 26%, the “Total Cell Count” value [10] was 103 and the “Population Apoptotic (%)” value [11] was 61%. The “Population Fragmented Nuclei (%)” value [11] was 31%, the “Population Healthy Nuclei (%)” value [11] was 55% and the “Population Hoechst High Intensity Objects (%)” value [11] was 18%. For the same molecule, the “Population Membrane Permeable-Phenotype (%)” value [11] was 30%, the “Population Mitochondria Different-Phenotype (%)” value [11] was 6% and the “Population Mitotic Cells (%)” value [11] was 38%. The “Population Normal (%)” value [11] was 81%, the “Population Pyknosed Nuclei (%)” value [11] was 12% and the “Population Tubulin-Different-Phenotype (%)” value [11] was 34%. The “Total Cell Count” value [11] was 172, the “Population Apoptotic (%)” value [12] was 66% and the “Population Fragmented Nuclei (%)” value [12] was 29%. For the same molecule, the “Population Healthy Nuclei (%)” value [12] was 66%, the “Population Hoechst High Intensity Objects (%)” value [12] was 10% and the “Population Membrane Permeable-Phenotype (%)” value [12] was 14%. The “Population Mitochondria Different-Phenotype (%)” value [12] was 1%, the “Population Mitotic Cells (%)” value [12] was 33% and the “Population Normal (%)” value [12] was 89%. The “Population Pyknosed Nuclei (%)” value [12] was 3%, the “Population Tubulin-Different-Phenotype (%)” value [12] was 41% and the “Total Cell Count” value [12] was 94.
`C[C@H]1Oc2cc(cnc2N)-c2c(nn(C)c2C#N)CN(C)C(=O)c2ccc(F)cc21` [LORLATINIB] was tested, and the “Population Apoptotic (%)” value [1] was 60% and 68%, the “Population Fragmented Nuclei (%)” value [1] was 26% and 17% and the “Population Healthy Nuclei (%)” value [1] was 55% and 68%. The “Population Hoechst High Intensity Objects (%)” value [1] was 19% and 8%, the “Population Membrane Permeable-Phenotype (%)” value [1] was 20% and 11% and the “Population Mitochondria Different-Phenotype (%)” value [1] was 7% and 4%. The “Population Mitotic Cells (%)” value [1] was 40% and 31%, the “Population Normal (%)” value [1] was 80% and 91% and the “Population Pyknosed Nuclei (%)” value [1] was 17% and 14%. For the same molecule, the “Total Cell Count” value [1] was 210 and 172, the “Population Apoptotic (%)” value [2] was 42% and 64% and the “Population Fragmented Nuclei (%)” value [2] was 63% and 54%. The “Population Healthy Nuclei (%)” value [2] was 25% and 15%, the “Population Hoechst High Intensity Objects (%)” value [2] was 34% and 31% and the “Population Membrane Permeable-Phenotype (%)” value [2] was 33% and 28%. The “Population Mitotic Cells (%)” value [2] was 57% and 35%, the “Population Normal (%)” value [2] was 65% and 68% and the “Population Pyknosed Nuclei (%)” value [2] was 11% and 30%. The “Population Tubulin-Different-Phenotype (%)” value [2] was 40% and 57%, the “Total Cell Count” value [2] was 91 and 67 and the “Population Apoptotic (%)” value [5] was 55% and 64%. The “Population Fragmented Nuclei (%)” value [5] was 22% and 24%, the “Population Healthy Nuclei (%)” value [5] was 56% and 66% and the “Population Hoechst High Intensity Objects (%)” value [5] was 14% and 12%. For the same molecule, the “Population Membrane Permeable-Phenotype (%)” value [5] was 15% and 6%, the “Population Mitotic Cells (%)” value [5] was 44% and 35% and the “Population Normal (%)” value [5] was 85% and 87%. The “Population Pyknosed Nuclei (%)” value [5] was 21%, the “Total Cell Count” value [5] was 201 and 190 and the “Population Apoptotic (%)” value [6] was 57% and 40%. The “Population Fragmented Nuclei (%)” value [6] was 55% and 65%, the “Population Hoechst High Intensity Objects (%)” value [6] was 36% and 33% and the “Population Membrane Permeable-Phenotype (%)” value [6] was 33% and 20%. For the same molecule, the “Population Mitochondria Different-Phenotype (%)” value [6] was 0% and 13%, the “Population Mitotic Cells (%)” value [6] was 42% and 60% and the “Population Normal (%)” value [6] was 63% and 66%. The “Population Tubulin-Different-Phenotype (%)” value [6] was 33% and 26% and the “Total Cell Count” value [6] was 60 and 87.
